{
  "source": "ChEMBL document CHEMBL3228044",
  "about": "“Studies on antianaphylactic agents. 6. Synthesis of some metabolites of 6-ethyl-3-(1H-tetrazol-5-yl)chromone and their analogues” (1979)",
  "key": {"Rattus norvegicus [1]": {"system": "Rattus norvegicus", "test": "Antianaphylactic activity in iv dosed male Sprague-Dawley rat assessed as inhibition of egg albumin/Bordetella pertussis-induced passive cutaneous anaphylaxis reaction", "assay_type": "functional", "details": "read-out: ID50 (the source's name)", "outline": "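Sera from rats sensitized with im egg albumin plus ip sterilized B. pertussis (collected day 12) were diluted fourfold and injected intradermally into dorsal skin of 8-week rats (~280 g). At 72 h, rats received iv egg albumin 5 mg plus Evans blue 10 mg. Drug in saline or PEG 400 was given iv immediately before challenge. Dye-leakage area (mm2) was read at 30 min. ID50 by least squares on log dose, with 95% confidence limits.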"}, "Rattus norvegicus [2]": {"system": "Rattus norvegicus", "test": "Antianaphylactic activity in po dosed male Sprague-Dawley rat assessed as inhibition of egg albumin/Bordetella pertussis-induced passive cutaneous anaphylaxis reaction", "assay_type": "functional", "details": "read-out: ID50 (the source's name)", "outline": "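Homologous rat PCA used 72-h skin sensitization with fourfold-diluted anti-egg albumin serum, raised with B. pertussis adjuvant, in 8-week rats (~280 g). Drug was suspended in 3% gum arabic and given orally 5 min before iv challenge with egg albumin 5 mg plus Evans blue 10 mg. Dye-leakage area (mm2) was measured after 30 min. ID50 by least squares on log dose vs area, with 95% confidence limits.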"}},
  "data": [
    {"molecule": "O=c1c(-c2nnn[nH]2)coc2ccc(C(O)CO)cc12", "note": "(stereo not given)", "values": [
      {"measurement": "ED50", "setting": "Rattus norvegicus [1]", "value": 0.57, "unit": "mg/kg"},
      {"measurement": "ED50", "setting": "Rattus norvegicus [2]", "value": "> 20", "unit": "mg/kg"}
    ]},
    {"molecule": "CCc1ccc2occ(-c3nnnn3[C@@H]3O[C@H](C(=O)[O-])[C@@H](O)[C@H](O)[C@H]3O)c(=O)c2c1.[Na+]", "values": [
      {"measurement": "ED50", "setting": "Rattus norvegicus [1]", "value": "> 20", "unit": "mg/kg"}
    ]},
    {"molecule": "O=Cc1ccc2occ(-c3nnn[nH]3)c(=O)c2c1", "values": [
      {"measurement": "ED50", "setting": "Rattus norvegicus [1]", "value": 1.1, "unit": "mg/kg"},
      {"measurement": "ED50", "setting": "Rattus norvegicus [2]", "value": "> 20", "unit": "mg/kg"}
    ]},
    {"molecule": "CCC(O)c1ccc2occ(-c3nnn[nH]3)c(=O)c2c1", "note": "(stereo not given)", "values": [
      {"measurement": "ED50", "setting": "Rattus norvegicus [1]", "value": 0.3, "unit": "mg/kg"},
      {"measurement": "ED50", "setting": "Rattus norvegicus [2]", "value": "> 20", "unit": "mg/kg"}
    ]},
    {"molecule": "CC(C)(O)c1ccc2occ(-c3nnn[nH]3)c(=O)c2c1", "values": [
      {"measurement": "ED50", "setting": "Rattus norvegicus [1]", "value": 1.13, "unit": "mg/kg"}
    ]},
    {"molecule": "CC(=O)c1ccc2occ(-c3nnn[nH]3)c(=O)c2c1", "values": [
      {"measurement": "ED50", "setting": "Rattus norvegicus [1]", "value": 0.24, "unit": "mg/kg"},
      {"measurement": "ED50", "setting": "Rattus norvegicus [2]", "value": 6.6, "unit": "mg/kg"}
    ]},
    {"molecule": "O=c1c(-c2nnn[nH]2)coc2ccc(CO)cc12", "values": [
      {"measurement": "ED50", "setting": "Rattus norvegicus [1]", "value": 0.34, "unit": "mg/kg"}
    ]},
    {"molecule": "O=C([O-])c1cc(=O)c2c(OCC(O)COc3cccc4oc(C(=O)[O-])cc(=O)c34)cccc2o1.[Na+].[Na+]", "note": "[CROMOLYN SODIUM]", "values": [
      {"measurement": "ED50", "setting": "Rattus norvegicus [1]", "value": 1.33, "unit": "mg/kg"},
      {"measurement": "ED50", "setting": "Rattus norvegicus [2]", "value": "> 100", "unit": "mg/kg"}
    ]},
    {"molecule": "O=c1c(-c2nnn[nH]2)coc2ccc(CCO)cc12", "values": [
      {"measurement": "ED50", "setting": "Rattus norvegicus [1]", "value": 0.21, "unit": "mg/kg"},
      {"measurement": "ED50", "setting": "Rattus norvegicus [2]", "value": "> 20", "unit": "mg/kg"}
    ]},
    {"molecule": "CC(=O)OC(C)c1ccc2occ(-c3nnn[nH]3)c(=O)c2c1", "note": "(stereo not given)", "values": [
      {"measurement": "ED50", "setting": "Rattus norvegicus [2]", "value": "> 20", "unit": "mg/kg"}
    ]},
    {"molecule": "O=C(O)Cc1ccc(O)c(C(=O)O)c1", "values": [
      {"measurement": "ED50", "setting": "Rattus norvegicus [1]", "value": "> 20", "unit": "mg/kg"}
    ]},
    {"molecule": "CCCC(O)c1ccc2occ(-c3nnn[nH]3)c(=O)c2c1", "note": "(stereo not given)", "values": [
      {"measurement": "ED50", "setting": "Rattus norvegicus [1]", "value": 1.07, "unit": "mg/kg"}
    ]},
    {"molecule": "CCc1ccc(O)c(C(=O)O)c1", "values": [
      {"measurement": "ED50", "setting": "Rattus norvegicus [1]", "value": "> 20", "unit": "mg/kg"}
    ]},
    {"molecule": "CC(O)c1ccc2occ(-c3nnn[nH]3)c(=O)c2c1", "note": "(stereo not given)", "values": [
      {"measurement": "ED50", "setting": "Rattus norvegicus [1]", "value": 0.56, "unit": "mg/kg"},
      {"measurement": "ED50", "setting": "Rattus norvegicus [2]", "value": 13.4, "unit": "mg/kg"}
    ]},
    {"molecule": "CCc1ccc2occ(-c3nnn[nH]3)c(=O)c2c1", "values": [
      {"measurement": "ED50", "setting": "Rattus norvegicus [1]", "value": 0.25, "unit": "mg/kg"},
      {"measurement": "ED50", "setting": "Rattus norvegicus [2]", "value": 5.9, "unit": "mg/kg"}
    ]},
    {"molecule": "CCC(=O)c1ccc2occ(-c3nnn[nH]3)c(=O)c2c1", "values": [
      {"measurement": "ED50", "setting": "Rattus norvegicus [1]", "value": 0.29, "unit": "mg/kg"}
    ]},
    {"molecule": "C=Cc1ccc2occ(-c3nnn[nH]3)c(=O)c2c1", "values": [
      {"measurement": "ED50", "setting": "Rattus norvegicus [1]", "value": 0.49, "unit": "mg/kg"}
    ]}
  ]
}
